Data as given in ChEMBL document CHEMBL4513216, “Probing the Open Global Health Chemical Diversity Library for Multistage-Active Starting Points for Next-Generation Antimalarials” (ACS Infect Dis, 2020).

experiment: Toxicity liver stage against HepG2, at 10uM; format: cell-based; parameters: test concentration 10 uM, cell line HepG2-A16-CD81EGFP; settings: human, HepG2-A16-CD81EGFP cells; read-out: INHIBITION
How it was run: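 Uninfected HepG2-A16-CD81EGFP cells, 3 × 10^3 per well, 1536-well, plated on prespotted compound at 10 μM final, parasite-free screening media added to match infected plates; puromycin 10 μM positive, DMSO 0.5% negative; run in parallel with 48 h PbLuc assay at 37 °C, 5% CO2; viability by CellTiter-Glo luminescence, normalized to controls.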

SMILES	cytotoxicity at 10 µM
Cc1cccc(NC(=O)CNC(=O)Cn2ncc(Cl)c(Cl)c2=O)c1C	12.7%
CCCNC(=O)CNC(=O)CCc1ccccc1Br	12.3%
Cc1n[nH]c2nc(-c3cc(Br)ccc3O)cc(C(=O)O)c12	0.0962%
Cc1c(C2SCC(=O)Nc3c2c(O)nn3C2CCCC2)cnn1C (stereo not given)	1.58%
O=C(Cn1ccc2c(Cl)cccc21)Nc1nc[nH]n1	-1.88%
COCC(=O)N1CCc2[nH]c(=O)ccc2C1	4.11%
CC(C)Cn1c2c(ccc1=O)CC(N)CC2 (stereo not given)	8.03%
O=C(c1ccc(F)c(F)c1)N1C[C@H]2CNC[C@H]2C1	5.82%
Cc1nc(N2CCOCC2)nc2c1CN(C(=O)C(C)C)CC2	0.552%
CCN1CC2(CC1=O)CN(C(=O)c1ccco1)CCN(C(=O)N(C)C)C2 (stereo not given)	-8.37%
CCN(Cc1nonc1C)C(=O)c1ccc(Br)o1	0.621%
O=C(CCN1CCOCC1)NC(Cc1ccsc1)c1nccs1 (stereo not given)	3.35%
CNC(=O)CCc1cc(C)nc(C2CCN(C(=O)CN(C)C)CC2)c1	-3.48%
Cc1nc(NCCO)cc(C(C)Cn2nc(C)c(C)c2C)n1 (stereo not given)	4.41%
Cc1noc(C)c1-c1cccc(C2CCNCC2)n1	2.98%
CC1CCC(NCCNC(=O)c2cccs2)CC1 (stereo not given)	-11.8%
Cc1ccc(-c2nnc(SCC(=O)O)n2-c2ccccc2)cc1	-4.9%
COc1cccc(CNC(=O)c2ccccc2-n2cc(CN)cn2)c1	-21%
O=C(c1cnco1)N1C[C@@H](O)[C@H](Oc2cccc(F)c2)C1	-17.5%
Cc1ncsc1C(=O)N1CCCC(c2cc(C(F)F)n3ncnc3n2)C1 (stereo not given)	4.05%
Cc1noc(CN2CCN(c3cncc(Cl)n3)CC2)n1	2.74%
CC(C#N)CN(C)C(=O)CCNC(=O)OC(C)(C)C (stereo not given)	4.94%

SMILES	cytotoxicity at 10 µM
CCC(NC(=O)Cn1ccc(=O)n(C)c1=O)c1ccc(OC)cc1 (stereo not given)	2.19%
O=C1CCN(C(=O)CCc2ccc(Cl)cc2Cl)CCN1	1.88%
CC1CN(C(=O)c2sccc2Br)CCO1 (stereo not given)	5.15%
Cc1nc(Cn2cc(C#N)c(=O)c3ccccc32)no1	9.95%
CC1CCN(C(=O)C2CCN(S(C)(=O)=O)CC2)c2ccccc21 (stereo not given)	-9.28%
Cc1ccc(CN2CCOCC2)cc1NCc1ccsc1	-8.84%
COCCC(=O)N(CCC#N)c1ccc2c(c1)OCCO2	-1.23%
Cc1cc(CNc2ccc(C(=O)N3CCc4ccccc43)cn2)on1	-0.0529%
Cc1ccc(C)c(S(=O)(=O)CCN2CCCC2Cn2cccn2)c1 (stereo not given)	-8.78%
Cc1oc(-c2ccsc2)nc1CC(=O)NCCCS(C)(=O)=O	-11.2%
Cc1nn(CC(=O)N2CCN(c3ncccn3)CC2)c(C)c1Cl	0.215%
O=C(Nc1cccn(CC(F)(F)F)c1=O)c1ccncc1F	0.315%
CC(C)OCCS(=O)(=O)N1CCCC1c1cccc(N(C)C)c1 (stereo not given)	-1.22%
Cc1cnc(CNc2ccc(C(=O)NCc3ccco3)cc2C)o1	-4.51%
COCC1CCCN(C(=O)c2ccc(NC(=O)CC(C)C)c(C)c2)C1 (stereo not given)	-5.76%
CC(C)C(O)CNC(=O)Nc1cnn(Cc2ccccc2)c1 (stereo not given)	6.61%
CCC(=O)NCc1cc(Br)ccc1OC(F)F	17.2%
Cc1cc(C(=O)NC2CCCN(c3ccccc3)C2=O)on1 (stereo not given)	24.7%
O=C(NCc1ccoc1)Nc1ccc(CN2CCOC2=O)cc1	14.1%
COc1cc(NC(=O)c2cc(C)sc2C)c(C(=O)N(C)C)cc1OC	-10.6%
COCCN(C)C(=O)c1ccc(OC)cc1O	-3.19%
CCCNC(=O)c1cc2c(s1)CCN2c1ncccn1	-105%

SMILES	cytotoxicity at 10 µM
CNC(=O)[C@H]1C[C@@H]2CN(C(=O)c3ccc(C)nc3)C[C@@H]2N1C	-107%
Cc1cnc(C)c(N2CCN(CC3CCCO3)CC2)n1 (stereo not given)	5.82%
CC(C)c1cc(CN(C)C(=O)CN2CCNC2=O)no1	-6.1%
Cc1cccc(CN2CCC(Cc3ccccc3F)CC2)n1	1.88%
COc1ccc(C(=O)N2C[C@@H](C(=O)O)[C@H](c3ccccc3)C2)c(O)c1	-2.14%
NC(=O)c1cc2c(nc1N1C[C@H]3OC(=O)N(C4CCCC4)[C@H]3C1)CCC2	2.24%
Cc1ccc2c(C)c(C(=O)NCCc3csc(N)n3)oc2c1	-8.79%
Cc1cccnc1CN(C)C(C(=O)O)c1ccc(-n2cccn2)cc1 (stereo not given)	-4.86%
CCC1(CO)CCCN(c2ncccc2C#N)C1 (stereo not given)	-9.06%
Cc1cc(CN2CCC(CNC(=O)c3ccc(O)c(Cl)c3)C2)[nH]n1 (stereo not given)	13.3%
CCc1cc(NC2CCN(S(C)(=O)=O)CC2)n2nc(C)c(C)c2n1	-12.2%
CN(C)CCN(C)C(=O)c1cnc2c(c1)nc(-c1ccccc1Cl)n2C	9.3%
Cc1cc(=O)[nH]c(NCCNC(=O)C(c2ccc(F)cc2)N(C)C)n1 (stereo not given)	-29.5%
CCc1cnc(N)nc1NCCN1CCCCC1	-17.8%
CN(C)S(=O)(=O)N1CCN(c2ccnc(N3CCCC3)n2)CC1	-13.3%
CCc1ocnc1C(=O)N1CCCC1c1noc(C)n1 (stereo not given)	-8.77%
COc1ncccc1CNC(=O)c1c(C)oc(C)c1C	-14.5%
C=C(C)CN1CCC(C(=O)c2cc(F)ccc2F)CC1	-14.1%
Cc1cc(C)c(CNC(=O)NCc2ccc(F)c(C)c2)c(=O)[nH]1	-12.8%
CCc1nc2n(n1)CC(NCC(=O)Nc1cc(C)nn1C)CC2 (stereo not given)	-10.7%
Cc1nn(C)c(N2CCOCC2)c1CNC1COc2ccccc2C1 (stereo not given)	-17.9%
Cc1cccc2nc(CN3CCCC3Cn3cncn3)cn12 (stereo not given)	-6.97%

SMILES	cytotoxicity at 10 µM
Cc1noc(C)c1C(=O)NCc1ccc(N2CCOCC2)nc1	-7.91%
COc1ccc(C(=O)N2CCCS2(=O)=O)cc1OC	-17.6%
CSc1ccccc1C(=O)NCCCN1CCc2ccccc2C1	-15.6%
CCCN1CCC(CNC(=O)C2(c3cccc(C)c3)CC2)C1 (stereo not given)	-13.4%
Cc1nccn1C1CCCN(C(=O)CCNc2ncccn2)C1 (stereo not given)	-13.7%
COCc1nc(C(=O)N2CCCC2c2noc(C)n2)cs1 (stereo not given)	-12%
COc1c(C2CCCN2CC(=O)Nc2cc(C)no2)c(C)nn1C (stereo not given)	-2.77%
Cc1nnc2n1CCN(CCOc1ccccc1)C2	2.24%
Cc1cnn(CC2CCCCN2C(=O)c2ccc3[nH]nnc3c2)c1 (stereo not given)	4.19%
Cc1nc(Nc2nccs2)cc(C2CCCN2)n1 (stereo not given)	63%
c1nc(CCC2CCCN2)cc(N2CCCCCC2)n1 (stereo not given)	-20.6%
CO[C@@H]1CC[C@H]2[C@H]1OCCN2CCOCc1ccccc1	-114%
CN1CCN(C)C2(CCN(Cc3ccsc3)CC2)C1=O	0.0221%
Cc1ccc(CN2CCCC3(CCCC(=O)N3C)C2)s1 (stereo not given)	-110%
O=C(O)[C@]12CCCN(C3CCOC3)C[C@H]1CN(c1nncs1)C2 (stereo not given in full)	-106%
O=C(NCc1cccnc1)N1CCc2ncnc(NC3CC3)c2CC1	-107%
CC(C)CN1CCC2(C1)CN(c1ncccn1)C2	4.73%
CCN1CC2(CC1=O)CN(Cc1ccco1)CCN(C(=O)N(C)C)C2 (stereo not given)	-6.05%
O=c1occ(CN2CCSCC2)c(O)c1CN1CCCC1	-7.03%
